Measured values reported in ChEMBL document CHEMBL1149444, “Discovery of imidazo[1,2-b][1,2,4]triazines as GABA(A) alpha2/3 subtype selective agonists for the treatment of anxiety” (J Med Chem, 2006).

How the values were obtained:
[1] = biological target: T1, GABA-A receptor; alpha-1/beta-3/gamma-2 (Homo sapiens, UniProt P14867+P18507+P28472); experiment: Displacement of [3H]Ro 15-1788 from recombinant human GABAA alpha-1 receptor plus beta3gamma2 expressed in L(tk-) cells; assay type: cell-based
T1 sequence (P14867 whole entry): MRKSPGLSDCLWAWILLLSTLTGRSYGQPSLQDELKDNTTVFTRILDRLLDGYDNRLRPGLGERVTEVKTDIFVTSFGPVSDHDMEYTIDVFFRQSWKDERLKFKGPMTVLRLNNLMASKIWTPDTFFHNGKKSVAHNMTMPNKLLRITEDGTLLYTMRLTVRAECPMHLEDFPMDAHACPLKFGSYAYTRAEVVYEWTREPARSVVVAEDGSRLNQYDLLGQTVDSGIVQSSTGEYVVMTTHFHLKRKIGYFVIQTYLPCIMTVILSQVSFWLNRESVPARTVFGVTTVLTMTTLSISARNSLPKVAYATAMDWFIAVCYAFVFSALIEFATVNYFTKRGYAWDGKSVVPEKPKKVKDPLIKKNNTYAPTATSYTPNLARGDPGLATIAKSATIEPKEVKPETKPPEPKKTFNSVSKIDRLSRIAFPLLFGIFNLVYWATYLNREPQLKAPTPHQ
T1 sequence (P18507 whole entry): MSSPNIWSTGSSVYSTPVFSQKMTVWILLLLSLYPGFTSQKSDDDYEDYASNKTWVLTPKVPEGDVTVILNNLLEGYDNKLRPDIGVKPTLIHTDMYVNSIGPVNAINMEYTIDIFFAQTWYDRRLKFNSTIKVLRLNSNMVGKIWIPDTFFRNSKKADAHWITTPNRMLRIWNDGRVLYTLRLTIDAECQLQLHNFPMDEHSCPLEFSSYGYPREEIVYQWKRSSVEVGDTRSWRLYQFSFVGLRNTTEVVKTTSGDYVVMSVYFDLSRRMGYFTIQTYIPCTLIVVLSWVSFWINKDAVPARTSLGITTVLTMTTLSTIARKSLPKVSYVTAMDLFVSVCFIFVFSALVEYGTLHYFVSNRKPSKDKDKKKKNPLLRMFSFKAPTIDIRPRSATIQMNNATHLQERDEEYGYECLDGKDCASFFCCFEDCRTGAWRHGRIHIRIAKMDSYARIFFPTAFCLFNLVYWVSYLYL
T1 sequence (P28472 whole entry): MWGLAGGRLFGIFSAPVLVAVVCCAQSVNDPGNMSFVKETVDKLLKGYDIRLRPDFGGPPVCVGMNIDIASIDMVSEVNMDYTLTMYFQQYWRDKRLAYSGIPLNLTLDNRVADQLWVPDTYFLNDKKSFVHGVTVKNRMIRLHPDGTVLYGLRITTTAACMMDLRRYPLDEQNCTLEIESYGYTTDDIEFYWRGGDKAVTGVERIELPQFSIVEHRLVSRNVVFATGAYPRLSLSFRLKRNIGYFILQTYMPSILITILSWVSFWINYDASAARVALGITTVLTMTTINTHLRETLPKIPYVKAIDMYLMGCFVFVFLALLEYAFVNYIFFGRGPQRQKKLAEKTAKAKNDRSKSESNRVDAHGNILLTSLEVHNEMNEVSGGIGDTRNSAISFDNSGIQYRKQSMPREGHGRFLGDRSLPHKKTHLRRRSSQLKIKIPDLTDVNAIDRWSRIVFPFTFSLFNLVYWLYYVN

[2] = biological target: T2, GABA-A receptor; alpha-5/beta-3/gamma-2 (Homo sapiens, UniProt P18507+P28472+P31644); experiment: Displacement of [3H] Ro15-1788 from recombinant human GABAA alpha-5 receptor plus beta3gamma2 expressed in L(tk-) cells; assay type: cell-based
T2 sequence (P18507 whole entry): T1 sequence (P18507 whole entry)
T2 sequence (P28472 whole entry): T1 sequence (P28472 whole entry)
T2 sequence (P31644 whole entry): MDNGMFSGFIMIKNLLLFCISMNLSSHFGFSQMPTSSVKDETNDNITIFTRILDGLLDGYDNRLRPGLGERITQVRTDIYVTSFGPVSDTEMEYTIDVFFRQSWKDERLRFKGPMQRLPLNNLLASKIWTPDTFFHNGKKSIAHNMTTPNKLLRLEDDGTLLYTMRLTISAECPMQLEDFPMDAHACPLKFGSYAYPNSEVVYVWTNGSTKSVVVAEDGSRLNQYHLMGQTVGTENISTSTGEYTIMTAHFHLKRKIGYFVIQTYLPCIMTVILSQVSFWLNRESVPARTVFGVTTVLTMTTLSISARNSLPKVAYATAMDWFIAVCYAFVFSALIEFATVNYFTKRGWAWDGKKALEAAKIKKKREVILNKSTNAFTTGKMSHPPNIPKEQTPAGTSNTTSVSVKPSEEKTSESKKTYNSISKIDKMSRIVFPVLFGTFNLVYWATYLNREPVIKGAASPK
Summary of the method: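 Inhibition of [3H]Ro15-1788 binding to human recombinant GABAA receptors stably expressed in L(tk-) cells, alpha subunit combined with beta3 and gamma2. Six to eight test concentrations spaced in half-log units. Ki reported as geometric mean of n = 2-12.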

[3] = biological target: GABA-A receptor; alpha-5/beta-3/gamma-2 (Homo sapiens) (UniProt P18507+P28472+P31644); experiment: Efficacy against recombinant human GABAA alpha-5 receptor plus beta3gamma2 expressed in L(tk-) cells by whole cell patch clamp method relative to chlordiazepoxide; assay type: functional, cell-based
Summary of the method: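 Whole-cell patch clamp on L(tk-) cells stably expressing human alpha subunit plus beta3gamma2. GABA applied at an EC20-equivalent concentration. Modulation of that current measured across increasing test-compound concentrations. Efficacy is expressed relative to the maximal response to the full agonist chlordiazepoxide, set at 1.00.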

[4] = Plasma clearance in rat at 1 mg/kg, iv or 1 mg/kg, po; assay type: ADME, organism-based
Summary of the method: (§1)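 Rat pharmacokinetics after dosing at 1 mg/kg iv and 1 mg/kg po. Plasma clearance in mL/min/kg, half-life in h and volume of distribution in L/kg.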

[5] = Half life in rat at 1 mg/kg, […] 1 mg/kg, po; assay type: ADME, organism-based; conditions: in vivo; summary of the method: as §1
[6] = biological target: GABA-A receptor; alpha-1/beta-3/gamma-2 (Homo sapiens) (UniProt P14867+P18507+P28472); experiment: Efficacy against recombinant human GABAA alpha1 receptor plus beta3gamma2 expressed in L(tk-) cells by whole cell patch clamp method relative to chlordiazepoxide; assay type: functional, cell-based
Summary of the method: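 Whole-cell patch clamp on L(tk-) cells stably expressing the receptor (alpha plus beta3gamma2). GABA applied at an EC20-equivalent concentration. Modulation of the current measured with increasing test concentrations. Efficacy expressed relative to the maximal chlordiazepoxide response (set at 1.00) or as a percentage.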

[7] = Oral bioavailability in dog at 1 mg/kg, iv or 1 mg/kg, po; assay type: ADME, organism-based, Canis lupus familiaris; conditions: in vivo
Summary of the method: (§2)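 Pharmacokinetics in rat, dog or rhesus after 1 mg/kg iv and 1 mg/kg po dosing. Plasma clearance (mL/min/kg), half-life (h), volume of distribution (L/kg) and oral bioavailability (%) were derived.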

[8] = Volume of distribution in rhesus at 1 mg/kg, iv or 1 mg/kg, po; assay type: ADME, organism-based, Macaca mulatta; conditions: rhesus monkey, in vivo, read-out: Vdss; summary of the method: as §2
[9] = Plasma clearance in rhesus at 1 mg/kg, iv or 1 mg/kg, po; assay type: ADME, organism-based, Macaca mulatta; conditions: rhesus monkey; summary of the method: as §2
[10] = Half life in rhesus at 1 mg/kg, iv or 1 mg/kg, po; assay type: ADME, organism-based, Macaca mulatta; conditions: rhesus monkey, in vivo; summary of the method: as §2
[11] = Oral bioavailability in rat at 1 mg/kg, iv or 1 mg/kg, po; assay type: ADME, organism-based; conditions: in vivo; summary of the method: as §2

Which Ki [1] does the source give for `CC(C)(O)c1cnn2c(-c3ccc(F)c(-c4c(F)cccc4C#N)c3)cnc2n1` here?
The Ki was 0.73 nM.

What about the Ki [2] of the same molecule?
Its Ki is 1.1 nM.

And the Efficacy [3]?
The Efficacy was 0.37%.

What about the clearance [4] of the same molecule?
Its clearance is 2.4 mL/min/kg.

And the half-life [5]?
The half-life was 11 h.

What about the Efficacy [6] of the same molecule?
The Efficacy was 3%.

And the bioavailability [7]?
The bioavailability was 22%.

What about the Vd [8] of the same molecule?
Its Vd is 2.1 L/kg.

What about the clearance [9] of the same molecule?
The clearance was 5.8 mL/min/kg.

What about the half-life [10] of the same molecule?
The half-life was 4.9 h.

What about the bioavailability [11] of the same molecule?
Its bioavailability is 77%.
